# ChEMBL document CHEMBL1806484, “Design, synthesis and biological evaluation of tyrosine-based hydroxamic acid analogs as novel histone deacetylases (HDACs) inhibitors” (Bioorg Med Chem, 2011)
# Tests used:
# [1] = biological target: Histone deacetylase; assay: Inhibition of HDAC in human HeLa cell nuclear extract using fluorogenic Boc-Lys (acetyl)-AMC as substrate after 30 mins fluorescence assay; type: protein assay
# How it was run: (§1)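 Enzyme (HeLa nuclear extract or HDAC8, the latter expressed and purified in-house) preincubated 5 min with graded compound concentrations. Substrate added and run for 30 min at 37 °C, then stopped with a trypsin/TSA developer for 20 min at 37 °C. Fluorescence read at ex 390/em 460 nm. Inhibition was taken relative to control wells, IC50 by regression. Mean ± SD of ≥3 determinations.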
# [2] = test system: A549; assay: Antiproliferative activity against human A549 cells after 48 hrs by MTT assay; type: functional, cell-based; conditions: A549, 48 h
# [3] = test system: HCT-116; assay: Antiproliferative activity against human HCT116 cells after 48 hrs by MTT assay; type: functional, cell-based; conditions: HCT-116, 48 h
# [4] = test system: MDA-MB-231; assay: Antiproliferative activity against human MDA-MB-231 cells after 48 hrs by MTT assay; type: functional, cell-based; conditions: MDA-MB-231, 48 h
# [5] = biological target: T1, Histone deacetylase 8 (Homo sapiens, UniProt Q9BY41); assay: Inhibition of HDAC8 using fluorogenic Boc-Lys (acetyl)-AMC as substrate after 30 mins by fluorescence assay; how it was run: as §1
# T1 sequence (Q9BY41 whole entry): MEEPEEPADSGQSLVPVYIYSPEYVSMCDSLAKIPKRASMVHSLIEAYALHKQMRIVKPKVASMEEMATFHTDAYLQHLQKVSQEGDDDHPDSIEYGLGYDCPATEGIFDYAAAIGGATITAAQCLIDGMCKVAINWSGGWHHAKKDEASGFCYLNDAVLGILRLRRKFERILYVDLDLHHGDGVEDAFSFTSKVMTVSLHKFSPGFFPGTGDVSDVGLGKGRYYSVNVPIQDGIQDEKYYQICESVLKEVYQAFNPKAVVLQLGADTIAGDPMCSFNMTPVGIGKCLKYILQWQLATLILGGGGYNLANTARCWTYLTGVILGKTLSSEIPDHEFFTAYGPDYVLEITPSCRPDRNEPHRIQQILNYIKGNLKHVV
SMILES,IC50 [1] [nM],IC50 [2] [nM],IC50 [3] [nM],IC50 [4] [nM],IC50 [5] [nM]
COc1ccc(NC(=O)[C@H](Cc2ccc(OCC(=O)NO)cc2)NC(=O)c2ccccc2)cc1,358,24000,1530,2980,87
O=C(COc1ccc(C[C@H](NC(=O)CCc2ccccc2)C(=O)Nc2ccccc2)cc1)NO,,,,,151
O=C(COc1ccc(C[C@H](NC(=O)OCc2ccccc2)C(=O)Nc2ccccc2)cc1)NO,,,,,197
COc1ccc(NC(=O)[C@H](Cc2ccc(OCC(=O)NO)cc2)NC(=O)OCc2ccccc2)cc1,,,,,120
COc1ccc(NC(=O)[C@H](Cc2ccc(OCC(=O)NO)cc2)NC(=O)CCCc2ccccc2)cc1,1320,97200,57300,14300,86
COc1ccc(NC(=O)[C@H](Cc2ccc(OCC(=O)NO)cc2)NCCc2ccccc2)cc1,,,,,660
COc1ccc(NC(=O)[C@H](Cc2ccc(OCC(=O)NO)cc2)NC(=O)CCc2ccccc2)cc1,889,54600,6240,6590,90
COc1ccc(NC(=O)[C@H](Cc2ccc(OCC(=O)NO)cc2)NCCCc2ccccc2)cc1,,,,,922
COc1ccc(NC(=O)[C@H](Cc2ccc(OCC(=O)NO)cc2)NCc2ccccc2)cc1,,,,,1180
N[C@@H](Cc1ccc(OCC(=O)NO)cc1)C(=O)Nc1ccccc1,,,,,467
COc1ccc(NC(=O)[C@H](Cc2ccc(OCC(=O)NO)cc2)NC(=O)Cc2ccccc2)cc1,1230,> 100000,> 100000,22300,63
O=C(COc1ccc(C[C@H](NC(=O)OCc2ccccc2)C(=O)Nc2cccc(Cl)c2)cc1)NO,,,,,213
CC(C)(C)OC(=O)N[C@@H](Cc1ccc(OCC(=O)NO)cc1)C(=O)Nc1ccccc1,,,,,227
